Measured values reported in ChEMBL document CHEMBL1144771, “Synthesis of 1-substituted 3-pyridinylmethylidenylindolin-2-ones and 1-substituted 3-quinolinylmethylidenylindolin-2-ones as the enhancers of ATRA-induced differentiation in HL-60 cells” (Bioorg Med Chem, 2008).
Active and inactive are the calls of the source. No cut-off for these calls is given here.

Columns and labels:
HL-60 [1] = assay: Cytotoxicity against human HL60 cells at 2.5 uM after 72 hrs by MTT assay; type: functional
Outline: (§1)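 Log-phase HL-60 cells at 4×10^4 cells/mL in RPMI-1640 with 10% FBS, 37 °C, 5% CO2. Treated 72 h with compound, with or without 5 nM ATRA. Cells washed in cold PBS, given MTT (5 mg/mL solution) in HBSS for 2 h at 37 °C in the dark. Formazan dissolved in DMSO, absorbance read at 570 nm. Viability given as % of vehicle control; means ± SD, four independent experiments.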

HL-60 [2] = assay: Induction of cell differentiation in human HL60 cells at 1.0 uM after 72 hrs by NBT reduction assay; type: functional
HL-60 [3] = assay: Cytotoxicity against human HL60 cells after 72 hrs by MTT assay; type: functional, cell-based; outline: as §1
HL-60 [4] = assay: Induction of cell differentiation in human HL60 cells at 5.0 uM after 72 hrs by NBT reduction assay; type: functional
HL-60 [5] = assay: Cytotoxicity against human HL60 cells at 1.0 uM after 72 hrs by MTT assay; type: functional; outline: as §1
HL-60 [6] = assay: Cytotoxicity against human HL60 cells at 5.0 uM after 72 hrs by MTT assay relative to control; type: functional; outline: as §1
HL-60 [7] = assay: Induction of cell differentiation in human HL60 cells at 2.5 uM after 72 hrs by NBT reduction assay; type: functional
HL-60 [8] = assay: Induction of cell differentiation in human HL60 cells at 0.5 uM after 72 hrs by NBT reduction assay; type: functional
HL-60 [9] = assay: Cytotoxicity against human HL60 cells at 0.5 uM after 72 hrs by MTT assay; type: functional; outline: as §1
HL-60 [10] = assay: Cytotoxicity against human HL60 cells at 2.5 uM after 72 hrs by MTT assay relative to control; type: functional; outline: as §1
HL-60 [11] = assay: Induction of cell differentiation in human HL60 cells at 5.0 uM after 72 hrs by NBT reduction assay relative to control; type: functional
HL-60 [12] = assay: Cytotoxicity against human HL60 cells at 0.5 uM after 72 hrs by MTT assay relative to control; type: functional; outline: as §1
HL-60 [13] = assay: Induction of cell differentiation in human HL60 cells at 0.1 uM after 72 hrs by NBT reduction assay; type: functional
HL-60 [14] = assay: Cytotoxicity against human HL60 cells at 0.1 uM after 72 hrs by MTT assay relative to control; type: functional; outline: as §1
HL-60 [15] = assay: Effect on morphology in human HL60 cells assessed as spindle-shape at 2 uM after 72 hrs; type: functional, cell-based
Outline: (§2)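 HL-60 cells (4×10^4) treated 72 h with vehicle, 2 µM compound alone, 2 µM compound plus 5 nM ATRA, 5 nM ATRA, or 1 µM ATRA. Unstained cells examined for spindle shape at 200× magnification. Liu's-stained cells examined by optical microscopy for horseshoe-shaped nuclei.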

HL-60 [16] = assay: Effect on morphology in human HL60 cells assessed as population of horseshoe-shape nuclei at 2 uM after 72 hrs; type: functional, cell-based; outline: as §2
HL-60 [17] = assay: Cytotoxicity against human HL60 cells at 1.0 uM after 72 hrs by MTT assay relative to control; type: functional; outline: as §1
HL-60 [18] = assay: Induction of cell differentiation in human HL60 cells at 2.5 uM after 72 hrs by NBT reduction assay relative to control; type: functional
HL-60 [19] = assay: Induction of cell differentiation in human HL60 cells at 2.0 uM after 72 hrs by NBT reduction assay relative to control; type: functional
HL-60 [20] = assay: Cytotoxicity against human HL60 cells at 2 uM after 72 hrs by MTT assay relative to control; type: functional; outline: as §1
HL-60 [21] = assay: Cell cycle arrest in human HL60 cells assessed as increase in G0/G1 phase accumulation at 2 uM after 72 hrs by flow cytometry; type: functional
Outline: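 HL-60 cells at 4×10^4 cells/mL, 72 h with vehicle, ATRA (5 nM or 1 µM), 2 µM compound alone, or 2 µM compound plus 5 nM ATRA. Cells fixed in 70% ice-cold ethanol at -20 °C overnight. Stained 30 min at 37 °C in the dark with 1% Triton X-100, 0.1 mg/mL RNase and 4 µg/mL propidium iodide. G0/G1 fraction by flow cytometry; means ± SD, four experiments.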

[22] = Cytotoxicity against human leukocytes after 48 hrs by MTT assay; type: cell-based; settings: Leukocyte
Outline: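 Human normal leukocytes in RPMI-1640 with 10% FBS. Treated with vehicle, compound alone, or compound plus 5 nM ATRA; 48 h per the legend (72 h per methods). Viability by MTT with formazan absorbance at 570 nm; 50% growth-inhibition concentration reported. Means ± SD, four experiments.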

HL-60 [23] = assay: Cytotoxicity against human HL60 cells at 10.0 uM after 72 hrs by MTT assay relative to control; type: functional; outline: as §1
HL-60 [24] = assay: Induction of cell differentiation in human HL60 cells at 10.0 uM after 72 hrs by NBT reduction assay; type: functional
HL-60 [25] = assay: Cytotoxicity against human HL60 cells at 1.0 uM after 72 hrs by MTT assay relative to ATRA; type: functional; settings: in the assay text read “relative to control” for “relative to ATRA”; outline: as §1
HL-60 [26] = assay: Cytotoxicity against human HL60 cells at 2 uM after 72 hrs by MTT assay; type: functional, cell-based; outline: as §1
HL-60 [27] = assay: Induction of cell differentiation in human HL60 cells at 2.0 uM after 72 hrs by NBT reduction assay; type: functional, cell-based
HL-60 [28] = assay: Cytotoxicity against human HL60 cells at 5.0 uM after 72 hrs by MTT assay; type: functional, cell-based; outline: as §1

SMILES	Activity (HL-60 [2])	IC50 (HL-60 [3]; Homo sapiens, HL-60, 72 h) [µM]	Activity (HL-60 [4])	Activity (HL-60 [6]) [%]	Activity (HL-60 [7])	Activity (HL-60 [8]) [%]	Activity (HL-60 [10]) [%]	Activity (HL-60 [17]) [%]	also measured
O=C1/C(=C\c2ccccn2)c2ccccc2N1Cc1ccccc1	0.7%	3.6	3.4%	24.7	0.7%	–	–	–	Activity (HL-60 [1]): 98.5%; Activity (HL-60 [5]): 116.6%
O=C1/C(=C\c2ccncc2)c2ccccc2N1Cc1cccc2ccccc12	0.5%	–	–	–	Toxic	0.8	–	–	Activity (HL-60 [1]): Toxic; Activity (HL-60 [5]): 90.8%; Activity (HL-60 [9]): 103.6%
O=C1/C(=C\c2cnc3ccccc3c2)c2ccccc2N1Cc1ccccc1	0.7%	3.2	–	10.9	0.8%	–	70.6	–	Activity (HL-60 [11]): 23.6%; Activity (HL-60 [5]): 117.4%
O=C1/C(=C\c2ccncc2)c2ccccc2N1Cc1ccc2ccccc2c1	Toxic	–	–	–	–	0.7	–	–	Activity (HL-60 [12]): 59.6%; Activity (HL-60 [13]): 0.8%; Activity (HL-60 [5]): Toxic; Activity (HL-60 [14]): 78.2%
CC(c1ccccc1)N1C(=O)/C(=C\c2cnc3ccccc3c2)c2ccccc21 (stereo in doubt; 25) [listing 1 of 2 here]	–	–	–	–	–	–	–	–	Activity (HL-60 [15]): Active; Activity (HL-60 [16]): Active
O=C1/C(=C\c2ccncc2)c2ccccc2N1Cc1ccccc1	1.2%	1.9	–	–	–	0.3	24.4	85.6	Activity (HL-60 [9]): 101%; Activity (HL-60 [18]): 7%
CC(c1ccccc1)N1C(=O)/C(=C\c2cnc3ccccc3c2)c2ccccc21 (stereo in doubt; 25Z)	3.8%	1.5	–	–	–	1.3	–	82.3	Activity (HL-60 [19]): 40.8%; Activity (HL-60 [20]): 20.3%; Activity (HL-60 [9]): 116.1%
CC(c1ccccc1)N1C(=O)/C(=C\c2cccnc2)c2ccccc21 (centres undefined)	0.8%	3.3	–	19.6	2.5%	–	87	88	Activity (HL-60 [18]): 2.5%
CC(c1ccccc1)N1C(=O)/C(=C\c2cnc3ccccc3c2)c2ccccc21 (stereo in doubt; 25) [listing 2 of 2 here]	0.3%	–	–	–	–	0.8	–	70.9	Activity (HL-60 [12]): 89.5%; IC50 (HL-60 [3]; hl-60): 1.4 µM; Activity (HL-60 [21]): 49.8%; Activity (HL-60 [19]): 33.9%; Activity (HL-60 [20]): 24.7%; IC50 [22]: 14 µM
O=C1/C(=C\c2ccnc3ccccc23)c2ccccc2N1Cc1ccccc1	0.8%	10.6	2.1%	73.8	–	–	–	85.2	Activity (HL-60 [23]): 51.2%; Activity (HL-60 [24]): 4.7%
O=C1/C(=C\c2ccc3ccccc3n2)c2ccccc2N1Cc1ccccc1	2%	2.8	4.4%	12.2	2%	–	55.7	82.7	–
CC(c1ccccc1)N1C(=O)/C(=C/c2cnc3ccccc3c2)c2ccccc21 (centres undefined)	4.3%	1.4	–	–	–	0.8	–	82.9	Activity (HL-60 [19]): 37.7%; Activity (HL-60 [20]): 25.5%; Activity (HL-60 [9]): 109.9%
O=C1/C(=C\c2cc[n+]([O-])cc2)c2ccccc2N1Cc1ccccc1	1.6%	2.9	–	22	3.2%	–	43.4	–	Activity (HL-60 [11]): 11.5%; Activity (HL-60 [25]): 90%
CC(c1ccccc1)N1C(=O)/C(=C\c2ccc3ccccc3n2)c2ccccc21 (centres undefined)	0.8%	3.4	–	18.5	1%	–	81.3	–	Activity (HL-60 [11]): 15%; Activity (HL-60 [5]): 103.2%
CC(c1ccccc1)N1C(=O)/C(=C\c2ccncc2)c2ccccc21 (centres undefined)	0.8%	–	–	–	–	1	–	49.2	Activity (HL-60 [12]): 66.7%; Activity (HL-60 [26]): Toxic; Activity (HL-60 [27]): Toxic
O=C1/C(=C\c2cccnc2)c2ccccc2N1Cc1ccccc1	0.7%	3.8	2.7%	25.4	0.8%	–	75.9	93.2	–
CC(c1ccccc1)N1C(=O)/C(=C\c2ccccn2)c2ccccc21 (centres undefined)	0.7%	5.9	2%	55.7	0.7%	–	87.1	90	–
CC(c1ccccc1)N1C(=O)/C(=C\c2ccnc3ccccc23)c2ccccc21 (centres undefined)	1.2%	–	Toxic	–	–	–	31	72.6	Activity (HL-60 [28]): Toxic; Activity (HL-60 [18]): 20.8%
